Reference: ChEMBL document CHEMBL4145672, “Structural Characterization of Terpenoids from Abies holophylla Using Computational and Statistical Methods and Their Biological Activities” (J Nat Prod, 2018)

Legend:
[1] = test system: C6; test: Neuroprotective activity in rat C6 cells assessed as induction of nerve growth factor secretion at 20 uM measured after 24 hrs by ELISA relative to control; type: functional
How it was run: (§1)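 Rat C6 glioma cells were seeded at 1 × 10^5 cells/well. After 24 h they were switched to serum-free DMEM and treated with compound (20 μM, some at 5 μM) for 24 h. NGF secreted into the conditioned medium was quantified by ELISA and expressed as percent of untreated control (100%). Values are means ± SD of three independent experiments.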

[2] = test system: BV-2; test: Antiinflammatory activity in mouse BV2 cells assessed as inhibition of LPS-induced nitric oxide production measured after 24 hrs by Griess assay; type: functional, cell-based; conditions: BV-2, 24 h
How it was run: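 Murine microglial BV2 cells were seeded at 4 × 10^4 cells/well and exposed to a range of compound concentrations. LPS (100 ng/mL) was added and cells were incubated 24 h. Nitrite in the medium was reacted 10 min with Griess reagent (0.1% N-1-naphthylethylenediamine dihydrochloride, 1% sulfanilamide in 5% phosphoric acid), read at 570 nm and quantified against a sodium nitrite standard curve. IC50 values are reported.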

[3] = Cytotoxicity against rat C6 cells assessed as cell viability at 20 uM measured after 24 hrs by MTT assay relative to control; type: cell-based; conditions: read-out: Activity
How it was run: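 Rat C6 glioma cells were seeded at 1 × 10^5 cells/well. After 24 h they were switched to serum-free DMEM containing 20 μM compound for another 24 h. Viability was determined by MTT as percent of untreated control, some data at 5 μM. Values are means ± SD of three independent experiments.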

[4] = Cytotoxicity against mouse BV2 cells assessed as cell viability at 20 uM measured after 24 hrs by MTT assay relative to control; type: cell-based, BV-2; conditions: read-out: Activity
How it was run: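 BV2 cells under the NO assay conditions (LPS 100 ng/mL, 24 h) were given 20 μM of each compound, with some data collected at 5 μM. Viability was measured by MTT and expressed as percent. Values are means ± SD of three independent experiments.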

[5] = test system: C6; test: Neuroprotective activity in rat C6 cells assessed as induction of nerve growth factor secretion at 5 uM measured after 24 hrs by ELISA relative to control; type: functional; how it was run: as §1
[6] = Cytotoxicity against mouse BV2 cells assessed as cell viability at 5 uM measured after 24 hrs by MTT assay relative to control; type: cell-based, BV-2; conditions: read-out: Activity
How it was run: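 BV2 murine microglia were seeded at 4 × 10^4 cells/well, exposed to compound (5 μM here), and stimulated with LPS 100 ng/mL for 24 h. Viability was read by MTT and expressed as % of control. Values are means ± SD of three independent experiments.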

[7] = test system: A549; test: Cytotoxicity against human A549 cells assessed as cell growth inhibition measured after 48 hrs by sulforhodamine B assay; type: functional, cell-based; conditions: A549, 48 h
How it was run: (§2)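 The SRB assay was run on ATCC-derived human tumor lines maintained at the Korea Research Institute of Chemical Technology. Read-out was cell growth. IC50 is the concentration giving 50% growth inhibition. Cisplatin served as positive control.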

[8] = Cytotoxicity against rat C6 cells assessed as cell viability at 5 uM measured after 24 hrs by MTT assay relative to control; type: cell-based; conditions: read-out: Activity
How it was run: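 C6 glioma cells were seeded at 1 × 10^5 cells/well, grown 24 h, then switched to serum-free DMEM with compound (5 μM here) for another 24 h. Viability was read by MTT as % of untreated cells. Values are means ± SD of three independent experiments.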

[9] = test system: HCT-15; test: Cytotoxicity against human HCT15 cells assessed as cell growth inhibition measured after 48 hrs by sulforhodamine B assay; type: functional, cell-based; conditions: HCT-15, 48 h; how it was run: as §2
[10] = test system: SK-MEL-2; test: Cytotoxicity against human SK-MEL-2 cells assessed as cell growth inhibition measured after 48 hrs by sulforhodamine B assay; type: functional, cell-based; conditions: SK-MEL-2, 48 h; how it was run: as §2
[11] = test system: SK-OV-3; test: Cytotoxicity against human SKOV3 cells assessed as cell growth inhibition measured after 48 hrs by sulforhodamine B assay; type: functional, cell-based; conditions: SK-OV-3, 48 h; how it was run: as §2

Row | Structure (SMILES) | Activity [1] [%] | IC50 [2] [µM] | viability at 24 h, 20 µM [3] [%] | viability at 24 h, 20 µM [4] [%] | Activity [5] [%] | viability at 24 h, 5 µM [6] [%] | IC50 [7] [µM] | viability at 24 h, 5 µM [8] [%] | IC50 [9] [µM] | IC50 [10] [µM] | IC50 [11] [µM]
1 | C/C(=C\CO)[C@@H](O)C[C@@H]1[C@@]2(C)CCCC(C)(C)[C@@H]2CC[C@@]1(C)O | 125.7 | 19.5 | 99.8 | 122 |  |  |  |  |  |  | 
2 | C=C[C@@](C)(O)[C@H]1C[C@@H]2[C@@]3(C)CCCC(C)(C)[C@@H]3CC[C@@]2(C)O1 |  | 42.2 |  | 118 |  |  |  |  |  |  | 
3 | CC1(C)CCC[C@]2(C)[C@H]3CC(=O)O[C@]3(C)CC[C@@H]12 |  | 20.3 |  | 131 |  |  |  |  |  |  | 
4 | C/C(=C\CC[C@@H](C)[C@H]1CC[C@@]2(C)[C@@H]3CC[C@H]4C(C)(C)C(=O)CC[C@@]45C[C@@]35CC[C@]12C)C(=O)O [MANGIFERONIC ACID] |  | 9 |  | 21 |  |  |  |  |  |  | 
5 | CC1=CC(O)(C[C@@H](C)[C@]2(C)CC=C3C4=CC[C@H]5C(C)(C)[C@H](O)CC[C@]5(C)[C@@H]4CC[C@]32C)OC1=O (stereo not given in full) | 121.7 | 4 | 56.7 | 9.7 | 158.1 | 154 | > 10 | 108 | > 10 | 4.2 | > 10
6 | CNC(=N)NCCC[C@H](N)C(=O)O [TILARGININE] |  |  |  | 105 |  |  |  |  |  |  | 
7 | C/C(=C\CC[C@@H](C)[C@H]1CC[C@@]2(C)[C@@H]3CC[C@H]4C(C)(C)[C@@H](O)CC[C@@]45C[C@@]35CC[C@]12C)C(=O)O [MANGIFEROLIC ACID] | 128.6 | 12.8 | 79.3 | 35.2 |  |  |  |  |  |  | 
8 | C=C[C@@]1(C)O[C@]2(C)CC[C@H]3C(C)(C)CCC[C@]3(C)[C@H]2C[C@H]1O |  | 25 |  | 112 |  |  |  |  |  |  | 
9 | C[C@]12CCC[C@@](C)(C(=O)O)[C@@H]1CCC1=CC(=O)CC[C@@H]12 |  | 18.1 |  | 124 |  |  |  |  |  |  | 
10 | CCCCC/C=C/C(=O)CCc1ccc(O)c(OC)c1 [SHOGAOL] | 158.2 |  | 110 |  |  |  |  |  |  |  | 
11 | CC(=O)/C=C/C1[C@](C)(O)CC[C@H]2C(C)(C)CCC[C@]12C (stereo not given in full) |  | 9.8 |  | 114 |  |  |  |  |  |  | 
12 | C=C[C@@]1(C)C=C2CC[C@@H]3[C@](C)(CCC[C@@]3(C)C(=O)O)[C@H]2CC1 [PIMARIC ACID] |  | 13.6 |  | 117 |  |  |  |  |  |  | 
13 | C=C(C)[C@@H]1CC=C2[C@@H](CC[C@]23C(=C)CC[C@@]3(C)[C@H](C)CC(=O)/C=C(\C)C(=O)O)[C@@]1(C)CCC(=O)O | 195.1 | 19.1 | 104 | 136 |  |  |  |  |  |  | 
14 | C[C@@H]1C[C@]2(C[C@@H](C)[C@]3(CC[C@@]4(C)[C@@H]5CC[C@H]6C(C)(C)[C@H](O)CC[C@@]67C[C@@]57CC[C@@]43C)O2)OC1=O | 149.3 |  | 107 |  |  |  | > 10 |  | > 10 | 8.5 | > 10
15 | C=C(CC(=O)C[C@@H](C)[C@]1(C)CCC(=C)[C@]12CC[C@@H]1C2=CC[C@@H](C(=C)C)[C@]1(C)CCC(=O)O)C(=O)O | 173.3 |  | 112 |  |  |  |  |  |  |  | 
16 | CC1=CC(O)(C[C@@H](C)[C@H]2CC[C@@]3(C)C4=CC[C@H]5C(C)(C)C(=O)CC[C@]5(C)[C@@H]4CC[C@]23C)OC1=O (stereo not given in full) |  | 10.2 |  | 15.9 |  |  | 9.4 |  | > 10 | 4.1 | > 10
17 | C=C(C)[C@@H]1CC=C2[C@@H](CC=C3[C@@]2(C)CC[C@@]3(C)[C@H](C)C[C@@H]2C[C@@H](C)C(=O)O2)[C@@]1(C)CCC(=O)OC |  | 39.7 |  | 86.8 |  |  | 2.4 |  | 2.3 | 1.7 | 6.2
18 | C/C(=C\CO)[C@H](O)C[C@@H]1[C@@]2(C)CCCC(C)(C)[C@@H]2CC[C@@]1(C)O | 127.9 |  | 104 |  |  |  |  |  |  |  | 
19 | C=C(C)[C@@H]1C=CC2=C3CC[C@@](C)([C@H](C)CC(=O)C[C@@H](C)C(=O)O)[C@]3(C)CC[C@H]2[C@@]1(C)CCC(=O)O | 146.1 |  | 110 |  |  |  |  |  |  |  | 
20 | C/C(=C\[C@H](O)C[C@@H](C)[C@H]1CC[C@@]2(C)C3=CC[C@H]4C(C)(C)C(=O)CC[C@]4(C)[C@@H]3CC[C@]12C)C(=O)O | 140.9 | 29.8 | 111 | 125 |  |  | > 10 |  | > 10 | 8.8 | > 10
21 | C/C(=C\C(=O)C[C@@H](C)[C@H]1CC[C@@]2(C)C3=CC[C@H]4C(C)(C)C(=O)CC[C@]4(C)[C@@H]3CC[C@]12C)C(=O)O | 153.9 | 10.5 | 62.2 | 19.4 |  |  | 8.7 |  | > 10 | 3.2 | 7.7
22 | C/C(=C\C(=O)C[C@@H](C)[C@@H]1CC=C2C3=CC[C@H]4C(C)(C)[C@H](O)CC[C@]4(C)[C@@H]3CC[C@]21C)C(=O)O | 156 | 10.3 | 85.7 | 9.9 |  |  | > 10 |  | > 10 | 7.2 | > 10
23 | C=C(C)[C@@H]1CC=C2[C@@H](CC[C@]3(C)[C@@H]([C@H](C)C[C@@H]4C[C@@H](C)C(=O)O4)CC[C@@]23C)[C@@]1(C)CCC(=O)OC |  | 17.3 |  | 123 |  |  | > 10 |  | 8.1 | 5.5 | > 10
24 | C=C(CC(=O)C[C@@H](C)[C@H]1CC[C@@]2(C)C3=CC[C@H]4C(C)(C)C(=O)CC[C@]4(C)[C@@H]3CC[C@]12C)C(=O)O | 178.9 | 15 | 98.5 | 125 |  |  |  |  |  |  | 
25 | CC1(C)O[C@H]2C[C@H]3C(=C[C@]21O)CC[C@@H]1[C@]3(C)CCC[C@@]1(C)C(=O)O | 136.9 |  | 99 |  |  |  |  |  |  |  | 
